Measurements taken from ChEMBL document CHEMBL1135414, “Structure-activity relationships at human and rat A2B adenosine receptors of xanthine derivatives substituted at the 1-, 3-, 7-, and 8-positions” (J Med Chem, 2002).
pKi: −log10 of the molar value.

Experiments:
Adenosine receptor A2a = Adenosine receptor A2a (Rattus norvegicus, UniProt P30543); experiment: Binding affinity at rat Adenosine A2A receptor by [3H]-CGS- 21680 displacement.
Adenosine receptor A1 = biological target: T1, Adenosine receptor A1 (Rattus norvegicus, UniProt P25099); experiment: Binding affinity of specific [3H]R-PIA binding to rat Adenosine A1 receptor in HEK293 cells; type: cell-based
T1 sequence (P25099 whole entry): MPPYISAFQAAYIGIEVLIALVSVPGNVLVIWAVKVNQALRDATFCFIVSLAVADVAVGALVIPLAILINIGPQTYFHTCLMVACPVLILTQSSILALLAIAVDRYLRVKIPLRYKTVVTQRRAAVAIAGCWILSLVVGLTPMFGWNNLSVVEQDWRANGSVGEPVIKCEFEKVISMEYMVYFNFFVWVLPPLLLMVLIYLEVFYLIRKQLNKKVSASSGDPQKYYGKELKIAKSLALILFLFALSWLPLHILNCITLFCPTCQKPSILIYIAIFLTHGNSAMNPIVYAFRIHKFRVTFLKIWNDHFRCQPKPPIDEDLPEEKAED

Adenosine receptor A2b [1] = biological target: T2, Adenosine receptor A2b (Homo sapiens, UniProt P29275); experiment: Binding affinity at human Adenosine A2B receptor expressed in HEK293 cells, using [125I]ABOPX as radioligand; type: cell-based
T2 sequence (P29275 whole entry): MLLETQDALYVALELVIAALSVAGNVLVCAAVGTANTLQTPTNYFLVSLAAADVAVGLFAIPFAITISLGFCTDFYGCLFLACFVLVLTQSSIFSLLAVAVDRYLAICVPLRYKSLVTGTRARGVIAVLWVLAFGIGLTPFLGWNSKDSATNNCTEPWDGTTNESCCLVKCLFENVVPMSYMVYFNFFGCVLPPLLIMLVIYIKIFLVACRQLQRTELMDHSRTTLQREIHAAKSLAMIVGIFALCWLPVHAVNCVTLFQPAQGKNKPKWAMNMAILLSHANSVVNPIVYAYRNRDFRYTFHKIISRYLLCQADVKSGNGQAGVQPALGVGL

[2] = biological target: Adenosine receptor A2a (Rattus norvegicus) (UniProt P30543); experiment: Displacement of [3H]-CGS- 21680 from Adenosine A2A receptor of rat striatal membranes; type: cell membranes; design: concentration or dose not given beside the values; settings: Membrane
How it was run: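 Competition of specific [3H]CGS 21680 binding in rat striatal membranes, reported as Ki ± SEM or as percent displacement at the stated concentration; n = 3–5.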

Rattus norvegicus [3] = species on record: Rattus norvegicus; experiment: Relative affinities for rat Adenosine A1 and Adenosine A2B receptors
Adenosine receptor A2b [4] = biological target: T3, Adenosine receptor A2b (Rattus norvegicus, UniProt P29276); experiment: Inhibition of […] binding to rat Adenosine A2B receptor expressed in HEK cells; type: cell-based, HEK293
T3 sequence (P29276 whole entry): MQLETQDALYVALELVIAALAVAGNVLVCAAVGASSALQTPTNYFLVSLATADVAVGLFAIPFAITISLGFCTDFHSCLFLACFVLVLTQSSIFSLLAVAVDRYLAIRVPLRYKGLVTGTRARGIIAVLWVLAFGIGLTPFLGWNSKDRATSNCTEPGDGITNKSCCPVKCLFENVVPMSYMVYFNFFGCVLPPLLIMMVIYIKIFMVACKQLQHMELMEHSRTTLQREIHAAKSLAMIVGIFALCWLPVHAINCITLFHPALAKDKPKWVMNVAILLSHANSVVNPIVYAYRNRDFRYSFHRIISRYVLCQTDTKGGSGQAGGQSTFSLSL

Rattus norvegicus [5] = species on record: Rattus norvegicus; experiment: Relative affinities for rat Adenosine A2A and Adenosine A2B receptors

Chain of Adenosine receptor A2a (P30543 whole entry): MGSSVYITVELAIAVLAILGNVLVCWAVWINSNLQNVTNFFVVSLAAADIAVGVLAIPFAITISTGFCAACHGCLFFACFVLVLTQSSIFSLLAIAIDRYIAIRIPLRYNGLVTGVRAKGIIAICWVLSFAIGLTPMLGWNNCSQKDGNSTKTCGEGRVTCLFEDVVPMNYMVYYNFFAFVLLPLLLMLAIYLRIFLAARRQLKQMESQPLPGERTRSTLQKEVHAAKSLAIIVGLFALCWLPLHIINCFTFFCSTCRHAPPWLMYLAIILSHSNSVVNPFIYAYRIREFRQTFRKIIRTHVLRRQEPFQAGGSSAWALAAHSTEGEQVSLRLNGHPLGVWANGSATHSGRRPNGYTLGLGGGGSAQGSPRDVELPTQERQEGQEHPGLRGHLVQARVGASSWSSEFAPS
Chain of Adenosine receptor A2a (Rattus norvegicus) (P30543 whole entry): as above

## CCCn1c(=O)c2nc(-c3cc(O)c(OC)c(O)c3)[nH]c2n(CCC)c1=O
Adenosine receptor A2a
  pKi: 5.87
Adenosine receptor A1
  pKi: 7.52
Adenosine receptor A2b [1]
  pKi: 7.23

## Cn1c(=O)c2c(ncn2CCN)n(C)c1=O
Adenosine receptor A2b [1]
  pKi: 4.63

## Cn1c(=O)c2c(ncn2CC(=O)O)n(C)c1=O [ACEFYLLINE]
Adenosine receptor A2b [1]
  pKi: 4.56

## CCCn1c(=O)c2nc(-c3cccc(O)c3O)[nH]c2n(CCC)c1=O
[2]
  Displacement: < 10%
Adenosine receptor A1
  pKi: 7.41
Adenosine receptor A2b [1]
  pKi: 6.90

## CCCn1c(=O)c2c(nc(-c3ccccc3)n2CCCl)n(CCC)c1=O
Rattus norvegicus [3]
  Ratio: 0.49
Adenosine receptor A2b [4]
  pKi: 5.47
Rattus norvegicus [5]
  Ratio: 5
Adenosine receptor A2a
  pKi: 4.78
Adenosine receptor A1
  pKi: 5.78
Adenosine receptor A2b [1]
  pKi: 6.16

## Cn1c(=O)c2c(ncn2CC#N)n(C)c1=O
Adenosine receptor A2b [1]
  pKi: 4.84

## C#CCn1c(=O)n(C)c(=O)c2c1ncn2C
Adenosine receptor A2b [1]
  pKi: 5.02

## Cn1c(=O)c2[nH]c(-c3ccccc3)nc2n(C)c1=O [8-PHENYL THEOPHYLLINE]
Adenosine receptor A2b [1]
  pKi: 6.38

## CN(C)c1ccc(-c2nc3c([nH]2)c(=O)n(C)c(=O)n3C)cc1
Adenosine receptor A2b [1]
  pKi: 6.54

## CCn1c(=O)c2nc[nH]c2n(C)c1=O
Adenosine receptor A2a
  pKi: 5.01
Adenosine receptor A1
  pKi: 4.61
Adenosine receptor A2b [1]
  pKi: 5.79

## Cn1c(=O)c2nc(-c3ccccc3C(=O)O)[nH]c2n(C)c1=O
Adenosine receptor A2b [1]
  pKi: 4.95

## CC(=O)Cn1c(=O)c2c(ncn2C)n(C)c1=O
Adenosine receptor A2b [1]
  pKi: 4.68

## C#CCn1cnc2c1c(=O)n(C)c(=O)n2C
Adenosine receptor A2b [1]
  pKi: 5.02

## COc1ccc(-c2nc3c([nH]2)c(=O)n(C)c(=O)n3C)cc1
Adenosine receptor A2b [1]
  pKi: 6.40

## CCn1c(=O)c2[nH]c(-c3ccccc3)nc2n(CC)c1=O
Adenosine receptor A2b [1]
  pKi: 7.21

## C=CCn1cnc2c1c(=O)n(C)c(=O)n2C
Adenosine receptor A2b [1]
  pKi: 5.02

## Cn1cnc2c1c(=O)n(CC(=O)O)c(=O)n2C
Adenosine receptor A2b [1]
  pKi: 4.63

## CC(=O)OCCn1c(=O)c2c(ncn2C)n(C)c1=O
Adenosine receptor A2b [1]
  pKi: 5.06

## Cn1c(=O)c2c(ncn2CCCl)n(C)c1=O [7-CHLOROETHYLTHEOPHYLLINE]
Rattus norvegicus [3]
  Ratio: 2.8
Adenosine receptor A2b [4]
  pKi: 5.27
Rattus norvegicus [5]
  Ratio: 0.78
Adenosine receptor A2a
  pKi: 5.37
Adenosine receptor A1
  pKi: 4.82
Adenosine receptor A2b [1]
  pKi: 5.86

## CCCn1c(=O)c2nc(-c3cc(O)ccc3O)[nH]c2n(CCC)c1=O
Adenosine receptor A2a
  pKi: 4.76
Adenosine receptor A1
  pKi: 8.13
Adenosine receptor A2b [1]
  pKi: 6.86

## C=CCn1c(=O)[nH]c2[nH]cnc2c1=O
[2]
  Displacement: < 10%

## CCCn1c(=O)c2nc(-c3ccc(NC(C)=O)cc3)[nH]c2n(CCC)c1=O
[2]
  Displacement: < 10%
Adenosine receptor A1
  pKi: 7.41
Adenosine receptor A2b [1]
  pKi: 7.44

## CCCn1c(=O)c2nc(-c3ccc(OCC(=O)O)cc3O)[nH]c2n(CCC)c1=O
Adenosine receptor A2a
  pKi: 5.57
Adenosine receptor A1
  pKi: 6.12
Adenosine receptor A2b [1]
  pKi: 6.73

## CCCn1c(=O)c2[nH]c(-c3ccc(O)cc3O)nc2n(CCC)c1=O
Adenosine receptor A2a
  pKi: 6.97
Adenosine receptor A1
  pKi: 6.66

## Cn1c(=O)c2[nH]c(-c3ccc(S(=O)(=O)O)cc3)nc2n(C)c1=O
Adenosine receptor A2b [1]
  pKi: 5.88

## CCCn1c(=O)c2[nH]c(-c3ccc(OCC(=O)Nc4ccc(C#N)cc4)cc3)nc2n(CCC)c1=O
Rattus norvegicus [3]
  Ratio: 1.3
Adenosine receptor A2b [4]
  pKi: 7.89
Rattus norvegicus [5]
  Ratio: 48

## O=c1[nH]c2[nH]cnc2c(=O)n1CCc1ccccc1
[2]
  Displacement: < 10%

## CCCn1c(=O)[nH]c2[nH]cnc2c1=O
Rattus norvegicus [3]
  Ratio: 1.8
Rattus norvegicus [5]
  Ratio: > 10
[2]
  Displacement: < 10%

## Cn1c(=O)c2c(ncn2CCCCCl)n(C)c1=O
Rattus norvegicus [3]
  Ratio: 0.95
Adenosine receptor A2b [4]
  pKi: 4.73
Rattus norvegicus [5]
  Ratio: 1.8
Adenosine receptor A2a
  pKi: 4.48
Adenosine receptor A1
  pKi: 4.75
Adenosine receptor A2b [1]
  pKi: 4.82

## COCn1c(=O)c2c(ncn2C)n(C)c1=O
Adenosine receptor A2b [1]
  pKi: 4.85

## CCCn1c(=O)c2nc(-c3cnccn3)[nH]c2n(CCC)c1=O
Adenosine receptor A2b [1]
  pKi: 7.10

## Cn1c(=O)c2[nH]c(-c3ccc([N+](=O)[O-])cc3[N+](=O)[O-])nc2n(C)c1=O
Adenosine receptor A2b [1]
  pKi: 4.81

## CC(C)CCn1c(=O)c2[nH]cnc2n(CC(C)C)c1=O
Adenosine receptor A2b [1]
  pKi: 5.20

## Cn1c(=O)c2c(ncn2CCCCl)n(C)c1=O
Rattus norvegicus [3]
  Ratio: 1.7
Adenosine receptor A2b [4]
  pKi: 4.85
Rattus norvegicus [5]
  Ratio: > 10
[2]
  Displacement: < 10%
Adenosine receptor A1
  pKi: 4.63
Adenosine receptor A2b [1]
  pKi: 5.25

## CCCCn1c(=O)c2nc[nH]c2n(CC)c1=O
[2]
  Displacement: < 10%
Adenosine receptor A1
  pKi: 5.66
Adenosine receptor A2b [1]
  pKi: 5.76

## Cn1c(=O)c2[nH]c(-c3ccc([N+](=O)[O-])cc3)nc2n(C)c1=O
Adenosine receptor A2b [1]
  pKi: 5.16

## CC(C)CCn1c(=O)c2nc(-c3ccccc3)[nH]c2n(CC(C)C)c1=O
Adenosine receptor A2b [1]
  pKi: 5.00

## CCn1c(=O)c2nc[nH]c2n(CC)c1=O
Adenosine receptor A2b [1]
  pKi: 5.75

## C=CCn1c(=O)c2[nH]c(-c3ccccc3)nc2n(C)c1=O
Rattus norvegicus [3]
  Ratio: 1.7
Adenosine receptor A2b [4]
  pKi: 6.76
Rattus norvegicus [5]
  Ratio: 11
Adenosine receptor A2a
  pKi: 5.72
Adenosine receptor A1
  pKi: 6.52
Adenosine receptor A2b [1]
  pKi: 7.43

## Cn1c(=O)c2[nH]c(-c3cccc(C(=O)O)c3)nc2n(C)c1=O
Adenosine receptor A2b [1]
  pKi: 5.26

## Cn1cnc2c1c(=O)n(CC#N)c(=O)n2C
Adenosine receptor A2b [1]
  pKi: 4.67

## CC(=O)OCCn1cnc2c1c(=O)n(C)c(=O)n2C
Adenosine receptor A2b [1]
  pKi: 4.63

## C=CCn1c(=O)c2c(ncn2C)n(CC=C)c1=O
Adenosine receptor A2b [1]
  pKi: 5.47

## CCCn1c(=O)c2nc(-c3c(F)cccc3F)[nH]c2n(CCC)c1=O
Adenosine receptor A2b [1]
  pKi: 6.51

## CCCCCCn1c(=O)c2nc[nH]c2n(CCCCCC)c1=O
Adenosine receptor A2b [1]
  pKi: 5.12

## CCCn1c(=O)c2nc(-c3ccc(Cl)cc3OC)[nH]c2n(CCC)c1=O
Adenosine receptor A2b [1]
  pKi: 5.19

## CC(C)n1c(=O)n(C)c(=O)c2[nH]cnc21
Adenosine receptor A2b [1]
  pKi: 5.31

## CCCCn1c(=O)[nH]c2[nH]cnc2c1=O
[2]
  Displacement: < 10%

## Cn1c(=O)c2c(ncn2Cc2ccccc2)n(C)c1=O
Adenosine receptor A2b [1]
  pKi: 4.71

## CCCn1c(=O)c2[nH]c(-c3ccc(OC)cc3O)nc2n(CCC)c1=O
Adenosine receptor A2a
  pKi: 5.26
Adenosine receptor A1
  pKi: 7.01
Adenosine receptor A2b [1]
  pKi: 7.33

## O=c1[nH]c2[nH]cnc2c(=O)n1C1CCCC1
[2]
  Displacement: < 10%

## CCCn1c(=O)[nH]c2[nH]c(C3CCCC3)nc2c1=O
Adenosine receptor A1
  pKi: 8.11

## CC(=O)CCCCn1c(=O)c2c(ncn2C)n(C)c1=O [PENTOXIFYLLINE]
Adenosine receptor A2b [1]
  pKi: 5.29

## C#CCn1c(=O)c2c(ncn2C)n(C)c1=O
Adenosine receptor A2b [1]
  pKi: 5.38

## Cn1c(=O)c2c(ncn2CCO)n(C)c1=O [ETOFYLLINE]
Adenosine receptor A2b [1]
  pKi: 4.76
